Assay results from publication PMC9998351 (Steroids, 2023).
Where “and” joins values, the source holds several entries; their conditions need not be identical. Identical values can stand only once. Entries after “also recorded” stand apart in the source; their conditions may differ.

Assays:
Acute toxicity [1] = assay type: in vivo, mice; conditions: male, Nude, mouse, in vivo, ip
male Nude mice = experiment: Acute toxicity; assay type: in vivo; conditions: male nude mice
male CD-1 mice = experiment: Acute toxicity; assay type: in vivo; conditions: male CD-1 mice
Acute toxicity [2] = assay type: in vivo, mice; conditions: male, CD-1, mouse, in vivo, po
[3] = Oral pharmacokinetics and bioavailability in rats; assay type: in vivo; conditions: for bioavailability: both; for AUC(0-t): AUClast; for Vd/F: Vz/F; for AUC(0-inf): AUCinf; for half-life: T1/2, male rats
In short: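 Sprague Dawley rats (8–12 wk, 3/sex/group, catheterised jugular vein) got one oral gavage dose of 10 or 50 mg/kg. Dose was a solution in cremophor:ethanol:saline (1:1:8), pH 4.0, at 10 ml/kg. EDTA plasma was collected at 5, 15, 30 min, 1, 2, 4, 6 and 24 h, precipitated with acetonitrile, and quantified by LC-MS/MS against abiraterone internal standard. Noncompartmental parameters; bioavailability from oral AUClast versus IV.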

[4] = female rats, 10 mg/kg PO, GeoMean
[5] = female rats, 10 mg/kg PO, individual rat, listed as VNPP433-3β, 10 mg/kg
[6] = female rats, 50 mg/kg PO, individual rat, listed as VNPP433-3β, 50 mg/kg
[7] = female, Sprague Dawley, rat, plasma, po, 10 mg/kg, female rats, 10 mg/kg PO, GeoMean
[8] = female, Sprague Dawley, rat, plasma, po, 10 mg/kg, female rats, 10 mg/kg PO, individual rat
[9] = male rats, 10 mg/kg PO, GeoMean
[10] = male rats, 10 mg/kg PO, individual rat, listed as VNPP433-3β, 10 mg/kg
[11] = male rats, 50 mg/kg PO, GeoMean
[12] = male rats, 50 mg/kg PO, individual rat, listed as VNPP433-3β, 50 mg/kg
[13] = male, Sprague Dawley, rat, plasma, po, 10 mg/kg, male rats, 10 mg/kg PO, GeoMean
[14] = male, Sprague Dawley, rat, plasma, po, 10 mg/kg, male rats, 10 mg/kg PO, individual rat

For `C[C@]12CC[C@H](n3ccnc3)CC1=CC[C@@H]1[C@@H]2CC[C@]2(C)C(n3cnc4ccccc43)=CC[C@@H]12` [Compound 2, 3β-(1H-imidazole-1-yl)-17-(1H-benzimidazole-1-yl)-androsta-5,16-diene], the MTD at 2 weeks (Acute toxicity [1]) was 50 mg/kg, the Mortality (male Nude mice; 100 mg/kg single intraperitoneal dose, 3 mice, 100 mg/kg) was “one mouse died in the 100 mg/kg group” and the Signs of toxicity (male Nude mice; 25 and 50 mg/kg single intraperitoneal dose, two weeks) was “did not exhibit any signs of toxicity”. For the same compound, the Tolerability and mortality (male CD-1 mice; 100 mg/kg PO, observed 72 hrs) was “well tolerated, and no mortality was observed”, the Mortality (male CD-1 mice; 1000 mg/kg PO, 3 mice, 1000 mg/kg) was “two mice died on days 2 and the third mice died on day 3; also recorded: Two mice were in a moribund stage and found dead 36 hrs. post dose, the third mice died 72 hrs. post dose” and the Clinical signs (male CD-1 mice; 1000 mg/kg PO, after 24 hrs) was “piloerection, apathy (inactive) and hypothermia”. The “Gross necropsy, organ toxicity” value (male CD-1 mice; all three dose groups (100, 300, 1000 mg/kg PO), postmortem) was “no evident organ toxicity”, the “Signs of toxicity at necropsy” value (male CD-1 mice; low (100 mg/kg) and medium (300 mg/kg) dose PO, after 72 hrs) was “no signs of toxicity were observed” and the NOAEL at 72 h (Acute toxicity [2]) was over 300 mg/kg. For the same compound, the bioavailability ([3]; Sprague Dawley, rat, plasma, oral) was 32 to 47%, the bioavailability ([3]; Sprague Dawley, rat, plasma, po, 10 mg/kg) was 32 to 34% and the “AUC% Extrap” value [3, 4] was 81.9%. For the same compound, the Cmax/D [3, 4] was 59.4 ng/mL/mg/kg, the “AUC% Extrap” value [3, 5] was 76.9% and 88.6% and 80.8% and the AUClast [3, 5] was 484 µg·min/mL and 785 µg·min/mL. The Cmax [3, 5] was 408 ng/mL and 681 ng/mL, the Cmax/D [3, 5] was 75.5 ng/mL/mg/kg and 40.8 ng/mL/mg/kg and 68.1 ng/mL/mg/kg and the Cmax/D ([3]; female rats, 50 mg/kg PO, GeoMean) was 90.0 ng/mL/mg/kg. For the same compound, the AUClast [3, 6] was 5560 µg·min/mL and 4300 µg·min/mL, the Cmax [3, 6] was 4820 ng/mL and 4320 ng/mL and the Cmax/D [3, 6] was 87.6 ng/mL/mg/kg and 96.4 ng/mL/mg/kg and 86.4 ng/mL/mg/kg. It also gave an AUC(0-t) [3, 7] of 11600 ng·h/mL, an AUC(0-t) [3, 8] of 14900 ng·h/mL and a CL/F ([3]; female, Sprague Dawley, rat, plasma, po, 10 mg/kg, CL/F, female rats, 10 mg/kg PO, GeoMean) of 2.46 mL/min/kg. For the same compound, the CL/F ([3]; female, Sprague Dawley, rat, plasma, po, 10 mg/kg, CL/F, female rats, 10 mg/kg PO, individual rat) was 2.58 mL/min/kg, the Cmax ([3]; female, Sprague Dawley, rat, plasma, po, 10 mg/kg, Cmax, female rats, 10 mg/kg PO, GeoMean) was 594 ng/mL and the Cmax ([3]; female, Sprague Dawley, rat, plasma, po, 10 mg/kg, Cmax, female rats, 10 mg/kg PO, individual rat) was 755 ng/mL. The Tmax ([3]; female, Sprague Dawley, rat, plasma, po, 10 mg/kg, Tmax, female rats, 10 mg/kg PO, GeoMean) was 6 h, the Tmax ([3]; female, Sprague Dawley, rat, plasma, po, 10 mg/kg, Tmax, female rats, 10 mg/kg PO, individual rat) was 6 h and the Vd/F [3, 7] was 16.3 L/kg. It also gave a Vd/F [3, 8] of 12.7 L/kg, an AUC(0-t) ([3]; female, Sprague Dawley, rat, plasma, po, 50 mg/kg, female rats, 50 mg/kg PO, GeoMean) of 80000 ng·h/mL and an AUC(0-t) ([3]; female, Sprague Dawley, rat, plasma, po, 50 mg/kg, female rats, 50 mg/kg PO, individual rat) of 76800 ng·h/mL. It also gave a Cmax ([3]; female, Sprague Dawley, rat, plasma, po, 50 mg/kg, Cmax, female rats, 50 mg/kg PO, GeoMean) of 4500 ng/mL, a Cmax ([3]; female, Sprague Dawley, rat, plasma, po, 50 mg/kg, Cmax, female rats, 50 mg/kg PO, individual rat) of 4380 ng/mL and a Tmax ([3]; female, Sprague Dawley, rat, plasma, po, 50 mg/kg, Tmax, female rats, 50 mg/kg PO, GeoMean) of 24 h. For the same compound, the Tmax ([3]; female, Sprague Dawley, rat, plasma, po, 50 mg/kg, Tmax, female rats, 50 mg/kg PO, individual rat) was 23.3 h, the “AUC% Extrap” value [3, 9] was 16.5% and the Cmax/D [3, 9] was 61.3 ng/mL/mg/kg. For the same compound, the “AUC% Extrap” value [3, 10] was 24.4% and 9.55% and 19.3%, the AUCinf [3, 10] was 364 µg·min/mL and 715 µg·min/mL and the AUClast [3, 10] was 329 µg·min/mL and 577 µg·min/mL. For the same compound, the CL/F [3, 10] was 27.5 mL/min/kg and 14.0 mL/min/kg, the Cmax [3, 10] was 460 ng/mL and 715 ng/mL and the Cmax/D [3, 10] was 70.2 ng/mL/mg/kg and 46.0 ng/mL/mg/kg and 71.5 ng/mL/mg/kg. For the same compound, the T1/2 [3, 10] was 6.3 h and 9.0 h, the Vz/F [3, 10] was 15.0 L/kg and 10.9 L/kg and the “AUC% Extrap” value [3, 11] was 79.5%. For the same compound, the Cmax/D [3, 11] was 54.5 ng/mL/mg/kg, the Tmax ([3]; male rats, 50 mg/kg PO, individual rat) was 6 h and the “AUC% Extrap” value [3, 12] was 94.3% and 66.9%. The AUClast [3, 12] was 4460 µg·min/mL and 3600 µg·min/mL, the Cmax [3, 12] was 3430 ng/mL and 3160 ng/mL and the Cmax/D [3, 12] was 37.4 ng/mL/mg/kg and 68.6 ng/mL/mg/kg and 63.2 ng/mL/mg/kg. For the same compound, the Tmax [3, 12] was 6 h, the “Time of peak of PO concentration-time profiles” value ([3]; male rats, PO) was 6 h and the AUC(0-inf) [3, 13] was 9380 ng·h/mL. The AUC(0-inf) [3, 14] was 11400 ng·h/mL, the AUC(0-t) [3, 13] was 7700 ng·h/mL and the AUC(0-t) [3, 14] was 8650 ng·h/mL. For the same compound, the CL/F ([3]; male, Sprague Dawley, rat, plasma, po, 10 mg/kg, CL/F, male rats, 10 mg/kg PO, GeoMean) was 17.8 mL/min/kg, the CL/F ([3]; male, Sprague Dawley, rat, plasma, po, 10 mg/kg, CL/F, male rats, 10 mg/kg PO, individual rat) was 14.6 mL/min/kg and the Cmax ([3]; male, Sprague Dawley, rat, plasma, po, 10 mg/kg, Cmax, male rats, 10 mg/kg PO, GeoMean) was 613 ng/mL. For the same compound, the Cmax ([3]; male, Sprague Dawley, rat, plasma, po, 10 mg/kg, Cmax, male rats, 10 mg/kg PO, individual rat) was 702 ng/mL, the half-life ([3]; male, Sprague Dawley, rat, plasma, po, 10 mg/kg, 10 mg/kg PO, GeoMean) was 8.22 h and the half-life ([3]; male, Sprague Dawley, rat, plasma, po, 10 mg/kg, 10 mg/kg PO, individual rat) was 9.8 h. The Tmax ([3]; male, Sprague Dawley, rat, plasma, po, 10 mg/kg, Tmax, male rats, 10 mg/kg PO, GeoMean) was 6 h, the Tmax ([3]; male, Sprague Dawley, rat, plasma, po, 10 mg/kg, Tmax, male rats, 10 mg/kg PO, individual rat) was 6 h and the Vd/F [3, 13] was 12.6 L/kg.
